Measurements from different studies.
Protocols differ between the studies behind these lines.
Target: Atypical kinase COQ8B, mitochondrial (COQ8B, Homo sapiens, UniProt Q96D53)
Residues used in one study (Q96D53 1-544): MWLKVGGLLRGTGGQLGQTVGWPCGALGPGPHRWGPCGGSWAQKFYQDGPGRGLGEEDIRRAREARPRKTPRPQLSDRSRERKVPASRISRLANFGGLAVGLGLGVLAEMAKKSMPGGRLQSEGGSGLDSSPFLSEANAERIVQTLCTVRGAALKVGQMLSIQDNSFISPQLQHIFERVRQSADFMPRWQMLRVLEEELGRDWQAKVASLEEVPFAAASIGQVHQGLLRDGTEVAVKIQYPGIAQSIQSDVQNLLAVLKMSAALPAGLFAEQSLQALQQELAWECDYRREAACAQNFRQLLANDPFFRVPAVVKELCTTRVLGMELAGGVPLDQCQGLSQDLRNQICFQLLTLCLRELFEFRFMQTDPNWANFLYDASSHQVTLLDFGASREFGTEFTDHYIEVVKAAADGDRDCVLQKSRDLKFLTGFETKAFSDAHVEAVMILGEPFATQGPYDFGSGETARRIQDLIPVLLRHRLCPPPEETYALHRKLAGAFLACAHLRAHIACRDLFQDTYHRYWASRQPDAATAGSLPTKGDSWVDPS

Compound	effect on	method	tested at	remaining binding [%]
c1cnn2ncc(-c3ccnc(N4CCC45COC5)n3)c2c1	binding		1 µM	100
O=C(NCCCN1CCOCC1)c1ccc(Nc2nccc(-c3cc4ccccc4s3)n2)cc1	binding	competition with immobilised ligand	1 µM	62
O=C(NS(=O)(=O)c1ccc(NCC2CCOCC2)c([N+](=O)[O-])c1)c1ccc(N2CCN(Cc3ccc(C(F)(F)F)cc3-c3ccc(Cl)cc3)CC2)cc1Oc1cnc2[nH]ccc2c1	cell-free assay	competition with immobilised ligand	1 µM	90
O=C(c1ccc(Nc2ncc(Cl)c(-c3cc4ccccc4s3)n2)cc1)N1CCC(N2CCCC2)CC1	binding	competition with immobilised ligand	1 µM	44
COc1cnc(Nc2cccc(S(N)(=O)=O)c2)nc1N1CCN(c2ccccc2)C(=O)C1	binding	competition with immobilised ligand	1 µM	100
CCN1CCN(Cc2ccc(C(=O)Nc3ccc(C)c(Oc4ccc5c(c4)CC(=O)N5)c3)cc2C(F)(F)F)CC1	binding	competition with immobilised ligand	1 µM	80
Cc1cnn2ncc(-c3ccnc(N(C)C)n3)c2c1	binding		1 µM	81
Nc1ncc2c(n1)-c1c([nH]c3ccc(C#CC4CC4)cc13)CCCC2	binding	competition with immobilised ligand	1 µM	90
Cc1nc(N2CC[C@@H](O)C2)ncc1-c1cc(C(F)(F)F)cc2[nH]ncc12	cell-free assay	competition with immobilised ligand	1 µM	100
c1cncc(-c2cccc(Nc3nccc(NC4CCCCC4)n3)c2)c1	binding	competition with immobilised ligand	10 µM	24
CCCCN(CCCC)C(=O)CN1C[C@@H](c2cc(OC)c3c(c2)OCO3)[C@H](C(=O)O)[C@H]1CC(C)(C)CCC	cell-free assay	competition with immobilised ligand	1 µM	80.2
CN(CCCC(F)(F)F)c1nccc(-c2cnn3ncccc23)n1	binding		1 µM	84
O=C(NCCCC1CCCCC1)c1ccc(CNC(=O)c2cnn(-c3ccccc3)c2C(F)(F)F)cc1	cell-free assay	competition with immobilised ligand	0.1 µM	100
CC1CCCN1c1nccc(-c2cnn3ncccc23)n1 (stereo not shown)	binding		1 µM	68
O=C(NCC1CCOCC1)c1n[nH]cc1NC(=O)c1c(F)cccc1F	binding	competition with immobilised ligand	1 µM	85
CS(=O)(=O)N1CCCC(NC(=O)[C@H](CCC2CCCCC2)NC(=O)c2ccc(CNC(=O)c3cnc4ccccn34)cc2)C1 (stereo partly shown)	cell-free assay	competition with immobilised ligand	0.1 µM	100
C[C@@H]1CCN(c2nccc(-c3cnn4ncccc34)n2)C1	binding		1 µM	89
CN(C(=O)c1ccccc1)c1cc(N(C)c2ccc3c(c2)CCc2ccc(C(=O)NCCN4CCOCC4)cc2C3=O)ccc1F	cell-free assay	competition with immobilised ligand	1 µM	100
N[C@@H]1CCN(c2nccc(-c3cnn4ncccc34)n2)C1	binding		1 µM	100
O=C(Nc1ccc(Oc2ccc(F)cc2)cc1)N1CCc2ncccc2[C@H]1c1ccc(F)cc1	cell-free assay	competition with immobilised ligand	1 µM	92
COc1ccnn2ncc(-c3ccnc(N(C)C)n3)c12	binding		1 µM	96
O=C(c1ccc(Nc2nccc(-c3cc4ccccc4s3)n2)cc1)N1CCC(N2CCCC2)CC1	binding	competition with immobilised ligand	1 µM	90
